Data published in ChEMBL document CHEMBL4265871, “Novel alkylated azoles as potent antifungals” (Eur J Med Chem, 2017).
Values after ≈ are worked out from the molar mass of the structure shown.

Test system: Candida albicans
Experiment: Antifungal activity against Candida albicans ATCC 64124 incubated for 48 hrs by modified CLSI M27-A3 protocol based method
Assay type: functional
Conditions: ATCC 64124, 48 h
Compound `CCCCCCC(O)(Cn1cncn1)c1ccc(F)cc1` (configuration not stated) has an MIC50 greater than 107 µM.

Test system: Candida albicans
Experiment: Antifungal activity against ITC and FLC-susceptible Candida albicans ATCC MYA-2876 incubated for 48 hrs by modified CLSI M27-A3 protocol based method
Assay type: functional
Conditions: ATCC MYA-2876, 48 h
Method in brief: (§1)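 Because these Candida strains show trailing growth, MIC-2 was read, meaning 50% growth inhibition. Caspofungin and voriconazole were tested here; other controls came from earlier work.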
For `CCCCCCC(O)(Cn1cncn1)c1ccc(F)cc1` (configuration not stated), the MIC50 was 26.8 µM (≈ 7.81 µg/mL).

Test system: Candida albicans
Experiment: Antifungal activity against ITC and FLC-susceptible Candida albicans ATCC MYA-2310 incubated for 48 hrs by modified CLSI M27-A3 protocol based method
Assay type: functional
Conditions: ATCC MYA-2310, 48 h
In the case of `CCCCCCC(O)(Cn1cncn1)c1ccc(F)cc1` (configuration not stated), the MIC50 is reported as 26.8 µM (≈ 7.81 µg/mL).

Test system: Candida albicans
Experiment: Antifungal activity against ITC and FLC-resistant Candida albicans ATCC MYA-1003 incubated for 48 hrs by modified CLSI M27-A3 protocol based method
Assay type: functional
Conditions: ATCC MYA-1003, 48 h
Method in brief: as §1
Compound `CCCCCCC(O)(Cn1cncn1)c1ccc(F)cc1` (configuration not stated) has an MIC50 of 26.8 µM (≈ 7.81 µg/mL).

Test system: Nakaseomyces glabratus
Experiment: Antifungal activity against Candida glabrata ATCC 2001 incubated for 48 hrs by modified CLSI M27-A3 protocol based method
Assay type: functional
Conditions: ATCC 2001, 48 h
For `CCCCCCC(O)(Cn1cncn1)c1ccc(F)cc1` (configuration not stated), the MIC50 was 26.8 µM (≈ 7.81 µg/mL).

Test system: Pichia kudriavzevii
Experiment: Antifungal activity against Candida krusei ATCC 6258 incubated for 48 hrs by modified CLSI M27-A3 protocol based method
Assay type: functional
Conditions: ATCC 6258, 48 h, read-out: MIC100
Method in brief: (§2)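 For C. albicans ATCC 10231, C. krusei ATCC 6258 and C. parapsilosis ATCC 22019, MIC-0 was read, meaning complete growth inhibition. For azole controls, MIC-2 (50% growth inhibition) was reported instead. Caspofungin and voriconazole were tested here; other controls came from earlier work.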
With `CCCCCCC(O)(Cn1cncn1)c1ccc(F)cc1` (configuration not stated) the MIC was 3.3 µM (≈ 0.962 µg/mL).

Test system: Candida parapsilosis
Experiment: Antifungal activity against Candida parapsilosis ATCC 22019 incubated for 48 hrs by modified CLSI M27-A3 protocol based method
Assay type: functional
Conditions: Lodderomyces parapsilosis, ATCC 22019, 48 h; read-out: MIC100
Method in brief: as §2
`CCCCCCC(O)(Cn1cncn1)c1ccc(F)cc1` (configuration not stated) gave an MIC of 1.6 µM (≈ 0.466 µg/mL).

Test system: Aspergillus nidulans
Experiment: Antifungal activity against Aspergillus nidulans ATCC 38163 incubated for 48 hrs by CLSI M38-A2 protocol based method
Assay type: functional
Conditions: ATCC 38163, 48 h, read-out: MIC100
With `CCCCCCC(O)(Cn1cncn1)c1ccc(F)cc1` (configuration not stated) the MIC was 6.7 µM (≈ 1.95 µg/mL).

Test system: not listed separately
Experiment: Toxicity in human A549 cells assessed as reduction in cell viability incubated for 24 hrs by resazurin dye based assay
Conditions: not given
Method in brief: (§3)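 Toxicity tested in the nucleated lines A549 and BEAS-2B to give EC50 values. Selectivity index is EC50 against the mammalian line divided by the MIC against a given fungal strain.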
Compound `CCCCCCC(O)(Cn1cncn1)c1ccc(F)cc1` (configuration not stated) has an EC50 at 24 h greater than 31.3 µg/mL.

Test system: not listed separately
Experiment: Toxicity in human BEAS2B cells assessed as reduction in cell viability incubated for 24 hrs by resazurin dye based assay
Conditions: BEAS-2B cells
Method in brief: as §3
Compound `CCCCCCC(O)(Cn1cncn1)c1ccc(F)cc1` (configuration not stated) has an EC50 at 24 h greater than 31.3 µg/mL.

Test system: not listed separately
Experiment: Hemolytic activity in mouse erythrocytes assessed as hemolysis level at 1.95 ug/ml incubated for 1 hr at 37 degC
Assay type: ADME, cell-based, Erythrocyte
Conditions: read-out: Activity
Method in brief: (§4)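 Mouse erythrocytes incubated 1 h at 37 °C with test agents over 1.95 to 125 µg/mL. Percent lysis is read for each concentration.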
For `CCCCCCC(O)(Cn1cncn1)c1ccc(F)cc1` (configuration not stated), the hemolysis at 1 h, 1.95 ug/ml was 0%.

Test system: not listed separately
Experiment: Hemolytic activity in mouse erythrocytes assessed as hemolysis level at 3.9 ug/ml incubated for 1 hr at 37 degC
Assay type: ADME, cell-based, Erythrocyte
Conditions: read-out: Activity
Method in brief: as §4
For `CCCCCCC(O)(Cn1cncn1)c1ccc(F)cc1` (configuration not stated), the hemolysis at 1 h, 3.9 ug/ml was 0%.

Test system: not listed separately
Experiment: Hemolytic activity in mouse erythrocytes assessed as hemolysis level at 7.8 ug/ml incubated for 1 hr at 37 degC
Assay type: ADME, cell-based, Erythrocyte
Conditions: read-out: Activity
Method in brief: as §4
For `CCCCCCC(O)(Cn1cncn1)c1ccc(F)cc1` (configuration not stated), the hemolysis at 1 h, 7.8 ug/ml was 5.2%.

Test system: not listed separately
Experiment: Hemolytic activity in mouse erythrocytes assessed as hemolysis level at 31.3 ug/ml incubated for 1 hr at 37 degC
Assay type: ADME, cell-based, Erythrocyte
Conditions: read-out: Activity
Method in brief: as §4
In the case of `CCCCCCC(O)(Cn1cncn1)c1ccc(F)cc1` (configuration not stated), the hemolysis at 1 h, 31.3 ug/ml is reported as 0%.

Test system: not listed separately
Experiment: Selectivity index, ratio of EC50 for toxicity in human BEAS2B cells to MIC50 for antifungal activity against Candida albicans ATCC 64124
Assay type: cell-based
Conditions: BEAS-2B cells, read-out: Selectivity Index
Method in brief: (§5)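 Selectivity index is the EC50 against the mammalian line (A549 or BEAS-2B) divided by the MIC against the given fungal strain.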
`CCCCCCC(O)(Cn1cncn1)c1ccc(F)cc1` (configuration not stated) gave a selectivity ratio of 1.

Test system: not listed separately
Experiment: Selectivity index, ratio of EC50 for toxicity in human BEAS2B cells to MIC100 for antifungal activity against Candida albicans ATCC 10231
Assay type: cell-based
Conditions: BEAS-2B cells, read-out: Selectivity Index
Method in brief: as §5
For `CCCCCCC(O)(Cn1cncn1)c1ccc(F)cc1` (configuration not stated), the selectivity ratio was 2.

Test system: not listed separately
Experiment: Selectivity index, ratio of EC50 for toxicity in human A549 cells to MIC50 for antifungal activity against Candida albicans ATCC 64124
Assay type: cell-based
Conditions: read-out: Selectivity Index
Method in brief: as §5
`CCCCCCC(O)(Cn1cncn1)c1ccc(F)cc1` (configuration not stated) gave a selectivity ratio of 1.

Test system: not listed separately
Experiment: Selectivity index, ratio of EC50 for toxicity in human A549 cells to MIC50 for antifungal activity against ITC and FLC-susceptible Candida albicans ATCC MYA-2876
Assay type: cell-based
Conditions: read-out: Selectivity Index
Method in brief: as §5
Work on `CCCCCCC(O)(Cn1cncn1)c1ccc(F)cc1` (configuration not stated) yielded a selectivity ratio of 4.

Test system: not listed separately
Experiment: Selectivity index, ratio of EC50 for toxicity in human BEAS2B cells to MIC50 for antifungal activity against ITC and FLC-susceptible Candida albicans ATCC MYA-2876
Assay type: cell-based
Conditions: BEAS-2B cells, read-out: Selectivity Index
Method in brief: (§6)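 Ratio of the compound's EC50 against BEAS-2B cells to its MIC against the named C. albicans strain. […] For C. albicans strains other than ATCC 10231, trailing growth meant MIC-2 was taken, meaning 50% growth inhibition.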
Compound `CCCCCCC(O)(Cn1cncn1)c1ccc(F)cc1` (configuration not stated) has a selectivity ratio of 4.

Test system: not listed separately
Experiment: Selectivity index, ratio of EC50 for toxicity in human A549 cells to MIC50 for antifungal activity against ITC and FLC-resistant Candida albicans ATCC MYA-90819
Assay type: cell-based
Conditions: read-out: Selectivity Index
Method in brief: as §5
In the case of `CCCCCCC(O)(Cn1cncn1)c1ccc(F)cc1` (configuration not stated), the selectivity ratio is reported as 32.

Test system: not listed separately
Experiment: Selectivity index, ratio of EC50 for toxicity in human BEAS2B cells to MIC50 for antifungal activity against ITC and FLC-susceptible Candida albicans ATCC MYA-2310
Assay type: cell-based
Conditions: BEAS-2B cells, read-out: Selectivity Index
Method in brief: as §6
For `CCCCCCC(O)(Cn1cncn1)c1ccc(F)cc1` (configuration not stated), the selectivity ratio was 4.

Test system: not listed separately
Experiment: Selectivity index, ratio of EC50 for toxicity in human A549 cells to MIC50 for antifungal activity against ITC and FLC-resistant Candida albicans ATCC 1237
Assay type: cell-based
Conditions: read-out: Selectivity Index
Method in brief: as §5
With `CCCCCCC(O)(Cn1cncn1)c1ccc(F)cc1` (configuration not stated) the selectivity ratio was 1.

Test system: not listed separately
Experiment: Selectivity index, ratio of EC50 for toxicity in human BEAS2B cells to MIC50 for antifungal activity against ITC and FLC-resistant Candida albicans ATCC 1237
Assay type: cell-based
Conditions: BEAS-2B cells, read-out: Selectivity Index
Method in brief: as §5
Compound `CCCCCCC(O)(Cn1cncn1)c1ccc(F)cc1` (configuration not stated) has a selectivity ratio of 1.

Test system: not listed separately
Experiment: Selectivity index, ratio of EC50 for toxicity in human A549 cells to MIC50 for antifungal activity against ITC and FLC-resistant Candida albicans ATCC MYA-1003
Assay type: cell-based
Conditions: read-out: Selectivity Index
Method in brief: as §5
For `CCCCCCC(O)(Cn1cncn1)c1ccc(F)cc1` (configuration not stated), the selectivity ratio was 4.

Test system: not listed separately
Experiment: Selectivity index, ratio of EC50 for toxicity in human BEAS2B cells to MIC50 for antifungal activity against ITC and FLC-resistant Candida albicans ATCC MYA-1003
Assay type: cell-based
Conditions: BEAS-2B cells, read-out: Selectivity Index
Method in brief: as §5
In the case of `CCCCCCC(O)(Cn1cncn1)c1ccc(F)cc1` (configuration not stated), the selectivity ratio is reported as 4.

Test system: not listed separately
Experiment: Selectivity index, ratio of EC50 for toxicity in human BEAS2B cells to MIC50 for antifungal activity against Candida glabrata ATCC 2001
Assay type: cell-based
Conditions: BEAS-2B cells, read-out: Selectivity Index
Method in brief: as §5
Work on `CCCCCCC(O)(Cn1cncn1)c1ccc(F)cc1` (configuration not stated) yielded a selectivity ratio of 4.

Test system: not listed separately
Experiment: Selectivity index, ratio of […] for toxicity in human BEAS2B cells to MIC50 for antifungal activity against Aspergillus flavus ATCC MYA-3631
Assay type: cell-based
Conditions: BEAS-2B cells, read-out: Selectivity Index
In the case of `CCCCCCC(O)(Cn1cncn1)c1ccc(F)cc1` (configuration not stated), the selectivity ratio is reported as 1.

Test system: not listed separately
Experiment: Selectivity index, ratio of […] for toxicity in human A549 cells to MIC50 for antifungal activity against Aspergillus nidulans ATCC 38163
Assay type: cell-based
Conditions: read-out: Selectivity Index
Compound `CCCCCCC(O)(Cn1cncn1)c1ccc(F)cc1` (configuration not stated) has a selectivity ratio of 16.

Test system: not listed separately
Experiment: in vitro
Conditions: mouse, mouse erythrocytes
With `CCCCCCC(O)(Cn1cncn1)c1ccc(F)cc1` (configuration not stated) the hemolysis at 1 h, 62.5 ug/ml was 7%.

Test system: not listed separately
Experiment: Selectivity index, ratio of EC50 for toxicity in human A549 cells to MIC50 for antifungal activity against Candida krusei ATCC 6258
Conditions: not given
Compound `CCCCCCC(O)(Cn1cncn1)c1ccc(F)cc1` (configuration not stated) has a selectivity ratio of 32.

Test system: not listed separately
Experiment: Selectivity index, ratio of EC50 for toxicity in human BEAS2B cells to MIC50 for antifungal activity against Candida krusei ATCC 6258
Conditions: BEAS-2B cells
Compound `CCCCCCC(O)(Cn1cncn1)c1ccc(F)cc1` (configuration not stated) has a selectivity ratio of 32.

Test system: not listed separately
Experiment: Selectivity index, ratio of EC50 for toxicity in human A549 cells to MIC for antifungal activity against Candida parapsilosis ATCC 22019
Conditions: not given
With `CCCCCCC(O)(Cn1cncn1)c1ccc(F)cc1` (configuration not stated) the selectivity ratio was 65.
